Changes are numbered by the printed parent chain. Where no end group is shown, it is not given here. The star is where a group is joined. Cbz = O=C(OCc1ccccc1)*
Experiments:
TG2 S3-2 Mut (E329A) = target: T1, TG2 S3-2 Mut (E329A) (Homo sapiens, UniProt P21980, E329A); experiment: steady-state kinetic analysis with S3-2 mutant; assay type: biochemical; settings: S3-2 (E329A) mutant, result in words
T1 sequence (P21980 1-687 E329A): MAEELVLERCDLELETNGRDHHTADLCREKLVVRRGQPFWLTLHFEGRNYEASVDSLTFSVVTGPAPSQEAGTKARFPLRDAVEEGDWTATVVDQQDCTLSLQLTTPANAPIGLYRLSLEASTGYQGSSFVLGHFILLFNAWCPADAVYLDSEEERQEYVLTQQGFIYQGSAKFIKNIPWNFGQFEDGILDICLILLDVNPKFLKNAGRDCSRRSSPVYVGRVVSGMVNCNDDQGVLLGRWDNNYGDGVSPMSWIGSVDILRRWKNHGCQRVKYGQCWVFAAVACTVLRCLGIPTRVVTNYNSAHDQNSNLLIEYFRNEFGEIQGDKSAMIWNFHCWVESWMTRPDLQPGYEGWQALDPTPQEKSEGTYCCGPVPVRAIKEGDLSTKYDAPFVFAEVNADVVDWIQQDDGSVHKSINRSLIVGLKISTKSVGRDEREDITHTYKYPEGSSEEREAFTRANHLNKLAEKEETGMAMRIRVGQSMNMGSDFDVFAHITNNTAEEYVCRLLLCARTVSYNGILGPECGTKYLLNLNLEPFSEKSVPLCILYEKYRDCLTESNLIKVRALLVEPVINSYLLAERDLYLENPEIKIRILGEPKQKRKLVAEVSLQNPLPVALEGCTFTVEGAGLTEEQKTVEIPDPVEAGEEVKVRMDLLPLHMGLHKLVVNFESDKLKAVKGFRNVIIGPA
Summary of the method: (§1)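 N-terminally His-tagged human TG2, wild type or site-directed mutant, was expressed in E. coli BAP1 and purified by Ni-NTA, anion exchange and size exclusion. Steady-state deamidation was assayed at 1 μM enzyme with varying Gln-peptide substrate concentrations. Released NH4+ was coupled to glutamate dehydrogenase with 10 mM α-ketoglutarate and 500 μM NADH in 200 mM MOPS. Ca2+ was 5 mM unless otherwise varied.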

human TG2 = target: T2, human TG2 (Homo sapiens, UniProt P21980); experiment: kinetic analysis of irreversible inhibitors using 1 as the TG2 substrate; assay type: biochemical; settings: KM of substrate 1 used in the inhibitor analysis (Fig. 1D legend)
T2 sequence (P21980 1-687): T1 sequence (P21980 1-687 E329A) with A329E
Summary of the method: as §1

Substance	catalytic activity of S3-2 mutant against the substrate (TG2 S3-2 Mut (E329A))	Km (human TG2) [µM]
AcPQLPF [Compound 1]	barely detectable	175
Cbz-Gln-Gly [ZQG, reference compound]	negligible	

— paper PMC11252922 (Proceedings of the National Academy of Sciences of the …, 2024)
